Assay results: PubChem BioAssay
Calls of active or inactive are those of the source. Unless noted, no stated cut-off is given here; in the data, active means inhibition above about 30%; inactive means the rest.

Tests used:
[1] = reducers of endogenous Her2 protein level, primary screen, SKBR3 breast tumor cells, AlphaScreen, ATP viability (AID 461;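 active means Her2 level under about 52% in both replicate screens, with viability over 70% of control, limit read from the data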;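 on Her2 level: lower value means less Her2 protein in the cells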;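 on viability: percent of carrier control wells set as 100% viability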); conditions: 18-24 h, measured here: SKBR3 viability, ATP luminescence, at 10 µM
[2] = target: Receptor tyrosine-protein kinase erbB-2 (Homo sapiens) (UniProt P04626); assay: as above; conditions: 18-24 h, at 10 µM, stronger effect = lower value
[3] = SK-BR-3 cell growth inhibitors, pilot screen, 24 h, human (AID 572;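 active means viability at or below 10% of carrier control in both of two separate runs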;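 further: compound exposure lasted between 18 and 24 h rather than exactly 24 h; 100% = carrier-treated control wells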); conditions: SK-BR-3 viability, CellTiter-Glo luminescence, at 10 µM, stronger effect = lower value
[4] = HUVEC growth inhibition – cell-based, human, primary screen (AID 575;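 active means viability at or below 30% in both replicate assays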;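 further: 100% = median of untreated cell wells with 0.1% DMSO on each plate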); conditions: HUVEC proliferation, CellTiter-Glo luminescence, 72 h; at 10 µM; stronger effect = lower value
Summary of the method: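 System – primary HUVEC, no more than 12 passages · Medium – Low-serum (2% FBS) EBM, supplemented · Times – 72 h exposure, 37 °C, 5% CO2, 30 min RT equilibration · Measured by – luminescent ATP assay · Read-out – % viability relative to median vehicle-well signal on each plate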

[5] = growth inhibitors of H69AR lung tumor, primary screen, human, duplicate replicates (AID 580;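 active means viability at or under a set limit in both replicates, limit being median viability minus 3 SD, cut at about 48% in these data, passing the limit was not always enough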;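 further: 100% = mean luminescence of untreated wells and 0% = no signal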); conditions: H69AR lung tumor cells viability, ATP luminescence, 72 h; at 10 µM; stronger effect = lower value
[6] = reversal of MRP1-mediated doxorubicin resistance, pilot screen, H69AR cells, doxorubicin co-treatment (AID 601;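 active means viability loss from added drug above about 55%, and viability with drug at most 40%, in both replicates, limit read from the data, passing the limit was not always enough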); conditions: CellTiter-Glo, 72 h, at 10 µM; for differential viability (reversal): stronger effect = higher value
[7] = 384-well plate pilot, post-Golgi transport modulator project, inhibition of yeast transport mutant growth (AID 636; in the data active means inhibition above about 31%); conditions: absorbance 615 nm, about 18 h, stronger effect = higher value
[8] = growth suppression of yeast trafficking mutant, preliminary HTS, modulators of trafficking downstream of Golgi apparatus project, 1536-format plate, OD 615 nm (AID 637); conditions: yeast transport mutant growth, absorbance 615 nm, 18 h; stronger effect = higher value
[9] = H69AR cells + 2 uM doxorubicin, measured here: viability with 2 uM doxorubicin, stronger effect = lower value
[10] = H69AR cells, compound alone cytotoxicity

Receptor tyrosine-protein kinase erbB-2 (Homo sapiens), sequence (P04626 whole entry, looked up): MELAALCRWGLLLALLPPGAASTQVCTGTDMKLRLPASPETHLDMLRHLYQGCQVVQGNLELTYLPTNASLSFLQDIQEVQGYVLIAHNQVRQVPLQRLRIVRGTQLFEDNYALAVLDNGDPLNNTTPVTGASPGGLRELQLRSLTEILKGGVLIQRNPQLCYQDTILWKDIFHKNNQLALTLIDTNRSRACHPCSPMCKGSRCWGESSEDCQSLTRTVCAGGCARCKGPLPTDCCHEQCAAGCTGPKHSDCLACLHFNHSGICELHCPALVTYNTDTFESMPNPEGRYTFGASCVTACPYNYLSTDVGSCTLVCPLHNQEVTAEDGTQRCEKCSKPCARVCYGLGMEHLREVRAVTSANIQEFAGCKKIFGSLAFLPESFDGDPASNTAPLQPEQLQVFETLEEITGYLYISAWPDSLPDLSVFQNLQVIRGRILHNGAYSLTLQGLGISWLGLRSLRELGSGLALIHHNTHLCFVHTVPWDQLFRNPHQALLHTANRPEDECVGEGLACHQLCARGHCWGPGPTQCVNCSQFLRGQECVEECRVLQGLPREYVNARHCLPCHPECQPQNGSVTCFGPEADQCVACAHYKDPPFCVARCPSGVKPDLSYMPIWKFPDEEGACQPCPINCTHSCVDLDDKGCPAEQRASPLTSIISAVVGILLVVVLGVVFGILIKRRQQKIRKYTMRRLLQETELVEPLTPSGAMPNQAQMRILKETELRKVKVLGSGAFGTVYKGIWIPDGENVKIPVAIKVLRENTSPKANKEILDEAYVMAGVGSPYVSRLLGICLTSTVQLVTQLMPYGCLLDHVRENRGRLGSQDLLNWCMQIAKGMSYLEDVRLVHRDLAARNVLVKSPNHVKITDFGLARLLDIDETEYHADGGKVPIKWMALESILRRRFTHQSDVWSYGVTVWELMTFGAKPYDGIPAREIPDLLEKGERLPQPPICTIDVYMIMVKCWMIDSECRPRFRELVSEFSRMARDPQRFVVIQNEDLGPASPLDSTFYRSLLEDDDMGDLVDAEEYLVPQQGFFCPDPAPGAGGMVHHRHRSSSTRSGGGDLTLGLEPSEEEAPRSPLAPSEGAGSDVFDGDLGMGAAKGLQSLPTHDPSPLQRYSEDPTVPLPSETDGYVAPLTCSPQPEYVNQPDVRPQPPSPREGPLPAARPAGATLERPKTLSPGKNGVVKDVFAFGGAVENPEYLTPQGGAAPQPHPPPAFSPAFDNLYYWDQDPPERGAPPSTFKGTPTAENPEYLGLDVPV

Row | SMILES | viability [1] | Her2 level [2] | viability [3] | viability [4] | viability [5] | differential viability (reversal) ([6]; H69AR cells + 2 uM doxorubicin) | viability [6, 9] | viability [6, 10] | inhibition [7] | inhibition [8]
1 | COc1ccc(C(=O)OC(COc2ccccc2)Cn2ccnc2)cc1 (stereo not given) | 83% | 97% (inactive) | 83% (inactive) | 79.6% (inactive) | 94.7% (inactive) | 9.57% (inactive) | 85.1% | 94.7% | 100% (active) | 95.5% (active)
2 | CCOC(=O)c1c(C)oc2ccc(OCC(=O)N(CC)CC)cc12 | 85.5% | 85% (inactive) | 85.5% (inactive) | 101% (inactive) | 101% (inactive) | 3.73% (inactive) | 97.2% | 101% | -5.26% (inactive) | -0.32% (inactive)
3 | O=C(NC1CCCCC1)c1ccc(S(=O)(=O)N2CCCCC2)cc1 | 80.5% | 108% (inactive) | 80.5% (inactive) | 86% (inactive) | 74.9% (inactive) | -29.9% (inactive) | 105% | 74.9% | 4.29% (inactive) | -11.4% (inactive)
4 | CCOC(=O)C1CCN(c2c(N(C)Cc3ccco3)c(=O)c2=O)CC1 | 78% | 105% (inactive) | 78% (inactive) | 93% (inactive) | 104% (inactive) | 15% (inactive) | 88.9% | 104% | 0.13% (inactive) | -5.5% (inactive)
5 | O=S1(=O)CC(N2CCOCC2)c2ccccc21 (stereo not given) | 95% | 98% (inactive) | 95% (inactive) | 92.2% (inactive) | 103% (inactive) | 4.56% (inactive) | 98.1% | 103% | 0.27% (inactive) | -9.52% (inactive)
6 | CCOC(=O)c1c(C)[nH]c(C(=O)CSc2nc3ccccc3o2)c1C | 85.5% | 85% (inactive) | 85.5% (inactive) | 88.6% (inactive) | 73.3% (inactive) | -18.9% (inactive) | 92.2% | 73.3% | -1.15% (inactive) | -5.17% (inactive)
7 | COc1ccccc1N=Cc1nc(-c2ccccc2)oc1OC(C)=O | 99% | 82.5% (inactive) | 99% (inactive) | 79.2% (inactive) | 63.1% (inactive) | -13.8% (inactive) | 76.8% | 63.1% | -4.61% (inactive) | -2.38% (inactive)
8 | COc1ccc(CCNC(=O)COc2ccc(S(=O)(=O)N3CCOCC3)cc2)cc1 | 98% | 87% (inactive) | 98% (inactive) | 102% (inactive) | 95.1% (inactive) | 6.25% (inactive) | 88.9% | 95.1% | -6.76% (inactive) | 0% (inactive)
9 | Nc1nc(-n2cnnc2)nn1-c1ccccc1 | 92% | 116% (inactive) | 92% (inactive) | 85.6% (inactive) | 101% (inactive) | 11.4% (inactive) | 89.9% | 101% | 0.13% (inactive) | -8.5% (inactive)
10 | COc1ccc(OCCCC(=O)Nc2ccc3c(c2)OCCO3)cc1 | 99.5% | 93.5% (inactive) | 99.5% (inactive) | 81.8% (inactive) | 82.7% (inactive) | -3.62% (inactive) | 86.3% | 82.7% | -6.76% (inactive) | -6.83% (inactive)
11 | Cc1ccc(-c2nn(-c3ccccc3)cc2CN(Cc2ccccc2)C(=O)CCC(=O)O)o1 | 100% | 94% (inactive) | 100% (inactive) | 86.5% (inactive) | 85.7% (inactive) | 8.97% (inactive) | 76.7% | 85.7% | -5.07% (inactive) | 3.02% (inactive)
12 | COc1cccc(CNc2nc3nc(C)c(Cl)c(C)n3n2)c1 | 86.5% | 99.5% (inactive) | 86.5% (inactive) | 95.1% (inactive) | 83.6% (inactive) | 0.33% (inactive) | 83.3% | 83.6% | -4.93% (inactive) | -2.38% (inactive)
13 | O=C(N1CCN(Cc2ccccc2)CC1)C12CC3CC(CC(C3)C1)C2 | 83% | 98% (inactive) | 83% (inactive) | 80.4% (inactive) | 83.4% (inactive) | -5.52% (inactive) | 88.9% | 83.4% | -5.54% (inactive) | -0.67% (inactive)
14 | CCOC(=O)c1ccc(N2C(=O)CC(NC3CCN(C(=O)c4ccc(F)cc4)CC3)C2=O)cc1 (stereo not given) | 102% | 126% (inactive) | 102% (inactive) | 103% (inactive) | 110% (inactive) | 14% (inactive) | 96% | 110% | 1.45% (inactive) | -5% (inactive)
15 | COc1ccc(CCNC(=O)C2CC(=O)N(c3ccccc3)C2)cc1OC (stereo not given) | 124% | 99.5% (inactive) | 124% (inactive) | 89.7% (inactive) | 91.5% (inactive) | 1.51% (inactive) | 90% | 91.5% | -2.47% (inactive) | -1.8% (inactive)
16 | OCCNCCCCOc1ccccc1F | 84.5% | 128% (inactive) | 84.5% (inactive) | 111% (inactive) | 102% (inactive) | 8.07% (inactive) | 94.3% | 102% | 2.69% (inactive) | -8.17% (inactive)
17 | CCOc1ccccc1OCC(=O)Nc1nnc(COC)s1 | 89% | 103% (inactive) | 89% (inactive) | 99.5% (inactive) | 91.8% (inactive) | -1.57% (inactive) | 93.3% | 91.8% | -2.8% (inactive) | 10.7% (inactive)
18 | CCc1cc2ccc(C)cc2nc1SCC(=O)N1CCN(C(=O)c2ccco2)CC1 | 112% | 82% (inactive) | 112% (inactive) | 70.1% (inactive) | 64.5% (inactive) | -5.54% (inactive) | 70% | 64.5% | -3.82% (inactive) | -0.18% (inactive)
19 | Cc1cc(NC(=O)CCC(=O)N(c2cccnc2)C(C(=O)NC2CCCC2)c2ccccc2F)no1 (stereo not given) | 99% | 104% (inactive) | 99% (inactive) | 99.4% (inactive) | 93.3% (inactive) | 4.7% (inactive) | 88.6% | 93.3% | 3.2% (inactive) | -2.46% (inactive)
20 | CCCCSc1nc2c(cnn2-c2ccc(Cl)cc2)c(=O)[nH]1 | 93% | 83.5% (inactive) | 93% (inactive) | 85.5% (inactive) | 75.1% (inactive) | 2.96% (inactive) | 72.1% | 75.1% | -4.93% (inactive) | 7.38% (inactive)
21 | CCCN(CCC)S(=O)(=O)c1ccc(NS(C)(=O)=O)cc1 | 110% | 124% (inactive) | 110% (inactive) | 98.2% (inactive) | 105% (inactive) | 6.41% (inactive) | 99% | 105% | -1.18% (inactive) | -5.83% (inactive)
22 | COc1ccc(-n2c(COc3ccccc3)nnc2SCc2ccc(C#N)cc2)cc1 | 88% | 93% (inactive) | 88% (inactive) | 81% (inactive) | 76.4% (inactive) | 22.4% (inactive) | 54.1% | 76.4% | 0% (inactive) | -7.82% (inactive)
23 | COc1cccc(N2CCN(CC(=O)NCc3cccs3)CC2)c1 | 108% | 100% (inactive) | 108% (inactive) | 128% (inactive) | 99% (inactive) | 6.28% (inactive) | 92.8% | 99% | -3.38% (inactive) | -2.17% (inactive)
24 | Cc1cccc2cc(CN(CCCO)C(=O)Nc3ccc(Cl)cc3)c(=O)[nH]c12 | 74% | 69.5% (inactive) | 74% (inactive) | 67.9% (inactive) | 77.1% (inactive) | 5.85% (inactive) | 71.2% | 77.1% | -5.32% (inactive) | -1.43% (inactive)
25 | Nc1nonc1N1CCCCC1 | 85.5% | 152% (inactive) | 85.5% (inactive) | 106% (inactive) | 99.1% (inactive) | 11.5% (inactive) | 87.6% | 99.1% | -3.51% (inactive) | -7.33% (inactive)
26 | Cc1ccc2nsnc2c1S(=O)(=O)N(Cc1cc2cccc(C)c2[nH]c1=O)CC1CCCO1 (stereo not given) | 81.5% | 89% (inactive) | 81.5% (inactive) | 82.3% (inactive) | 21.4% (active) | 0% (inactive) | 21.4% | 21.4% | -5.6% (inactive) | -0.66% (inactive)
27 | c1ccc(-c2noc(C34CC5CC(CC(C5)C3)C4)n2)nc1 | 130% | 106% (inactive) | 130% (inactive) | 94.8% (inactive) | 83.4% (inactive) | 17.3% (inactive) | 66.2% | 83.4% | -4.87% (inactive) | 2.13% (inactive)
28 | CC1(C)NC(=O)N(CC(O)CN(Cc2ccccc2)Cc2ccccc2)C1=O (stereo not given) | 78% | 78.5% (inactive) | 78% (inactive) | 108% (inactive) | 92.6% (inactive) | 13.7% (inactive) | 78.9% | 92.6% | -4.59% (inactive) | -10.2% (inactive)
29 | Cn1c(=O)c2c(nc(NCCCO)n2C/C=C/c2ccccc2)n(C)c1=O | 73.5% | 70.5% (inactive) | 73.5% (inactive) | 85.7% (inactive) | 83.2% (inactive) | -14.8% (inactive) | 98% | 83.2% | -4.08% (inactive) | -0.17% (inactive)
